# Data: ChEMBL document CHEMBL1146569, “The pterocellins, novel bioactive alkaloids from the marine bryozoan Pterocella vesiculosa” (J Nat Prod, 2003)
# Columns and labels:
# [1] = Growth inhibition of human […] cells; type: functional; settings: read-out: LC50 (the source's name)
# K562 = assay: Growth inhibition of human K562 cells; type: functional
# [2] = Cytotoxicity against african green monkey BSC1 cells at 40 ug/disk; type: cell-based; settings: chlorocebus aethiops, bsc-1
# How it was run: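 BSC-1 cells (ATCC CCL 26), a line derived from African green monkey kidney, are the host cells of the combined antiviral/cytotoxicity assay. Cytotoxicity is scored on these cells within that assay.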
# LOX IMVI = assay: Growth inhibition of human LOXIMVI cells; type: functional
# SK-OV-3 = assay: Growth inhibition of human SKOV3 cells; type: functional
# HCC 2998 = assay: Growth inhibition of human HCC2998 cells; type: functional
# Escherichia coli = assay: Antimicrobial activity against Escherichia coli assessed per disk; type: functional
# HOP-62 = assay: Growth inhibition of human HOP62 cells; type: functional
# MDA-MB-231 = assay: Growth inhibition of human MDA-MB-231 cells; type: functional
# SK-MEL-28 = assay: Growth inhibition of human SK-MEL-28 cells; type: functional
# SN12C = assay: Growth inhibition of human SN12C cells; type: functional
# A549 = assay: Growth inhibition of human A549 cells; type: functional
# OVCAR-8 = assay: Growth inhibition of human OVCAR8 cells; type: functional
# [3] = Growth inhibition of human Hs 578T cells; type: functional
# Candida albicans = assay: Antimicrobial activity against Candida albicans assessed per disk; type: functional
# OVCAR-3 = assay: Growth inhibition of human OVCAR-3 cells; type: functional
# A498 = assay: Growth inhibition of human A498 cells; type: functional
# KM12 = assay: Growth inhibition of human KM12 cells; type: functional
# SK-MEL-2 = assay: Growth inhibition of human SK-MEL-2 cells; type: functional
# SW-620 = assay: Growth inhibition of human SW620 cells; type: functional
# OVCAR-4 = assay: Growth inhibition of human OVCAR4 cells; type: functional
# M14 = assay: Growth inhibition of human M14 cells; type: functional
# PC-3 = assay: Growth inhibition of human PC3 cells; type: functional
# BT-549 = assay: Growth inhibition of human BT549 cells; type: functional
# [4] = read-out: LC50 (the source's name)
smiles,measurement,setting,value
COc1cn2c(cc1=O)C(=O)c1ccnc(Cc3ccccc3)c1-2 [PTEROCELLIN B],CC50,[1],> 100000 nM
same,GI50,K562,1200 nM
same,LC50 (concentration killing 50% of cells),K562,4900 nM
same,TGI,K562,2400 nM
same,Activity,[2],Toxic
same,GI50,LOX IMVI,400 nM
same,LC50,LOX IMVI,13200 nM
same,TGI,LOX IMVI,2400 nM
same,GI50,SK-OV-3,2700 nM
same,TGI,SK-OV-3,13800 nM
same,CC50,SK-OV-3; [4],47100 nM
same,GI50,HCC 2998,400 nM
same,LC50 (concentration killing 50% of cells),HCC 2998,3200 nM
same,TGI,HCC 2998,1000 nM
same,MIC,Escherichia coli,>60 µg
same,GI50,HOP-62,1000 nM
same,TGI,HOP-62,2100 nM
same,CC50,HOP-62; [4],4600 nM
same,GI50,MDA-MB-231,3300 nM
same,TGI,MDA-MB-231,29600 nM
same,CC50,MDA-MB-231; [4],> 100000 nM
same,GI50,SK-MEL-28,1000 nM
same,TGI,SK-MEL-28,2600 nM
same,CC50,SK-MEL-28; [4],6700 nM
same,GI50,SN12C,500 nM
same,LC50,SN12C,5500 nM
same,TGI,SN12C,1800 nM
same,GI50,A549,200 nM
same,LC50 (50% cell kill concentration),A549,1800 nM
same,TGI,A549,500 nM
same,GI50,OVCAR-8,700 nM
same,TGI,OVCAR-8,7600 nM
same,CC50,OVCAR-8; [4],84800 nM
same,GI50,[3],5100 nM
same,TGI,[3],> 100000 nM
same,CC50,[3]; [4],> 100000 nM
same,MIC,Candida albicans,>60 µg
same,GI50,OVCAR-3,200 nM
same,TGI,OVCAR-3,600 nM
same,CC50,OVCAR-3; [4],3200 nM
same,GI50,A498,1900 nM
same,TGI,A498,4000 nM
same,CC50,A498; [4],8500 nM
same,GI50,KM12,600 nM
same,TGI,KM12,1900 nM
same,CC50,KM12; [4],4500 nM
same,GI50,SK-MEL-2,700 nM
same,TGI,SK-MEL-2,2200 nM
same,CC50,SK-MEL-2; [4],5300 nM
same,GI50,SW-620,700 nM
same,LC50 (concentration killing 50% of cells),SW-620,4900 nM
same,TGI,SW-620,2000 nM
same,GI50,OVCAR-4,1300 nM
same,LC50,OVCAR-4,5600 nM
same,TGI,OVCAR-4,2700 nM
same,GI50,M14,100 nM
same,LC50 (concentration killing 50% of cells),M14,500 nM
same,TGI,M14,200 nM
same,GI50,PC-3,1600 nM
same,LC50 (concentration killing 50% of cells),PC-3,26600 nM
same,TGI,PC-3,5900 nM
same,GI50,BT-549,1500 nM
same,TGI,BT-549,2900 nM
same,CC50,BT-549; [4],5600 nM
